Source: PubChem BioAssay
CRFR2-BP ag – agonists of human CRF-binding protein/CRF-R2 receptor complex. 350,000 compounds, 0.46% hits. activation, % at 13.2 µM. HEK293 CRF-R2/CRF-BP, calcium dye fluorescence (FLIPR); percent of saturating CRF peptide response;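 active means activation of at least 50%, plus an integration ratio under a set limit after plate pattern correction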;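 further: plate controls were neutral control wells without compound for no effect and CRF at EC100 for full effect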
CRFR2-BP antag – CRF-BP/CRF-R2 complex antagonism; HEK293 CRF-R2/CRF-BP, CRF-induced calcium fluorescence; inhibition, % at 11.8 µM; 350,000 compounds, 0.59% hits; AID 588475;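 active means inhibition of the ligand-induced calcium signal above about 50% at the single tested concentration, limit read from the data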
DDE Tn6 FP inh – disrupts Tn6 cyclic peptide binding to fibrin D-Dimer-E complex; Fibrin DD(E) TRITC-Tn6 fluorescence polarization displacement; inhibition, % at 8.3 µM; 370,000 compounds, 0.21% hits; AID 720509;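 active means inhibition above a per-campaign cutoff: mean of compounds within control limits plus 3 SD, cut at about 15% in these data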;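 further: 0% = median of all compound wells on the plate and 100% = blocking peptide control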
Target sequence (P02675 whole entry, looked up): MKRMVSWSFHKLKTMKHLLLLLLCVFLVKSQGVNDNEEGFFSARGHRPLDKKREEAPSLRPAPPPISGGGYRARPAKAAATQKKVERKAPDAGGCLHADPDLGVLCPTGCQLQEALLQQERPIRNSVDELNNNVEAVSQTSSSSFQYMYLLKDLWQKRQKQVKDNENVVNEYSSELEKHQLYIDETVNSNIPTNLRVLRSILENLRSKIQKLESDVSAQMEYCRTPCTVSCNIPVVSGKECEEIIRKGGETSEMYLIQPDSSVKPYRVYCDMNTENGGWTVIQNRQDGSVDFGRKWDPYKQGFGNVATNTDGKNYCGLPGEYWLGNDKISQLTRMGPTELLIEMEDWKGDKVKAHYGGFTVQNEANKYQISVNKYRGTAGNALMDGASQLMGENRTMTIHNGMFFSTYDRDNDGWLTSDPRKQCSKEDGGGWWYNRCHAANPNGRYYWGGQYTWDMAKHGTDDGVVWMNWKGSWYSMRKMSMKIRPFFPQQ
DDE Tn7 FP inh – disrupts Tn7 cyclic peptide binding to fibrin D-Dimer-E complex | P02675 | FP displacement of FITC-Tn7 peptide from fibrin DD(E); 0% = median of compound wells per plate | inhibition, % at 8.3 µM | 370,000 compounds, 0.13% hits | AID 720508;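 active means inhibition above the mean of compounds falling within the control limits plus 3 SD of them, cut at about 14% in these data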;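 further: 0% = plate median of compound wells and 100% = 10 µM Aha-Tn7 peptide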
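Test system: human clot-derived fibrin DD(E) complex / Quantity: 2 µM final DD(E) protein / Incubation: 10 min plus 3 h, room temperature / Measured by: fluorescence polarization / Benchmarks: high control of 10 µM Aha-Tn7 peptide / Replicates: singlicate testing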
RTF Ca sens act – increases calcium sensitivity of human cardiac regulated thin filaments. 340,000 compounds, 0.24% hits. IANBD-labeled TnC RTF fluorescence at EC20 calcium; 0% EC20 calcium, 100% full calcium. AID 493008. activation, % at 7.2 µM. P19429+P45379;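 active means activation above the mean over all tested compounds plus 3 SD, cut at about 30% in these data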;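 further: rise in fluorescence read as greater calcium sensitivity of cardiac thin filaments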
RTF Ca sens inh – cardiac RTF calcium desensitization | P19429+P45379 | IANBD-labeled cardiac RTF, Ca2+ fluorescence | inhibition, % at 7.15 µM | 340,000 compounds, 0.12% hits;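 active means inhibition above the mean inhibition of all tested compounds plus 3 SD, cut at about 17% in these data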;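 further: assay run at fixed EC70 calcium of 1.6 mM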
RTF Ca inh conf – cardiac RTF calcium sensitivity inhibition, confirmation. shares compounds with RTF Ca sens inh. reconstituted cardiac thin filaments, calcium sensitivity fluorescence. inhibition, % at 7.15 µM. 360 compounds, 8% hits. AID 504635; in the data active means inhibition above about 18%
Starred values were filed as active, the others as inactive; ! = not active in a repeat. An excerpt weighted towards active compounds, which were near 1.4% of everything screened.

For c1ccc(CCN2CCC3CCNC3C2)cc1 (stereo not drawn) the results were DDE Tn6 FP inh 3.0 and DDE Tn7 FP inh 2.2.
Cc1ccc2[nH]c(=S)n(-c3cccnc3)c(=O)c2c1 was read as CRFR2-BP ag 0.4, CRFR2-BP antag -9.7, DDE Tn6 FP inh 1.0 and DDE Tn7 FP inh 8.3.
`O=c1[nH]c(=O)n(-c2ccccc2F)c(O)c1/C=C1\C=Nc2ccccc21` gave CRFR2-BP ag 3.2, CRFR2-BP antag -29.7, DDE Tn6 FP inh 3.1, DDE Tn7 FP inh -7.1, RTF Ca sens act -2.7 and RTF Ca sens inh -11.9.
Screening COC(=O)C1=C(c2ccc(OCc3ccccc3)cc2)C[C@@H]2CC[C@H]1N2C(=O)NCc1ccccc1C(F)(F)F returned CRFR2-BP ag 2.9, CRFR2-BP antag 4.8, DDE Tn6 FP inh 2.2 and DDE Tn7 FP inh -9.1.
`CC(=O)n1cc(C=C2C(=O)NC(=O)NC2=O)c2ccccc21` gave CRFR2-BP ag -0.3, CRFR2-BP antag -5.0, DDE Tn6 FP inh -2.6, DDE Tn7 FP inh -0.6, RTF Ca sens act -3.2 and RTF Ca sens inh -2.6.
Screening Cc1ccc(-c2cc(-c3ccc(C)cc3)[n+](-c3ccccc3)c(-c3ccc(C)cc3)c2)cc1 returned CRFR2-BP ag 60.3*, CRFR2-BP antag -21.0, RTF Ca sens act 1.2 and RTF Ca sens inh -8.7.
`O=C1NC(=O)C(=Cc2coc3ccccc3c2=O)C(=O)N1` gave CRFR2-BP ag 71.3*, CRFR2-BP antag -45.1, DDE Tn6 FP inh 8.9, DDE Tn7 FP inh 0.9, RTF Ca sens act 11.3 and RTF Ca sens inh -4.3.
`O=C1NC(=O)C(=Cc2csc3ccccc23)C(=O)N1` gave CRFR2-BP ag 2.0, CRFR2-BP antag -27.2, DDE Tn6 FP inh -0.7, DDE Tn7 FP inh 7.4, RTF Ca sens act 2.5 and RTF Ca sens inh -0.9.
Screening COC(=O)C1=C(c2ccccc2OCc2ccccc2)C[C@@H]2CC[C@H]1N2C(=O)NCCc1ccc(F)cc1 returned CRFR2-BP ag 4.2, CRFR2-BP antag 7.7, DDE Tn6 FP inh 0.7, DDE Tn7 FP inh -6.6, RTF Ca sens act -4.7 and RTF Ca sens inh -9.0.
`O=Cc1c(C(=O)O)n(Cc2ccc(Cl)cc2)c2ccccc12` gave CRFR2-BP ag 30.8, CRFR2-BP antag -36.9, DDE Tn6 FP inh -3.2, DDE Tn7 FP inh -6.7, RTF Ca sens act 319.9* and RTF Ca sens inh -342.8.
`CN(C)[C@@H]1C(=O)C(C(N)=O)=C(O)[C@@]2(O)C(=O)C3=C(O)c4c(O)cccc4[C@@](C)(O)C3[C@H](O)C12` (stereo partly drawn) gave CRFR2-BP ag 1.7, CRFR2-BP antag -11.6, DDE Tn6 FP inh -2.1, DDE Tn7 FP inh 3.6, RTF Ca sens act 10.5, RTF Ca sens inh 20.5*! and RTF Ca inh conf -4.8.
Screening O=c1[nH]c(=O)n(-c2ccc(F)cc2)c(O)c1/C=C1\C=Nc2ccccc21 returned CRFR2-BP ag 102.1*, CRFR2-BP antag -47.5, DDE Tn6 FP inh -2.4, DDE Tn7 FP inh 1.0, RTF Ca sens act 6.6 and RTF Ca sens inh -11.2.
`Cc1ccc(-c2cc(-c3ccccc3)cc(-c3ccccc3)[n+]2-c2ccccc2)cc1` gave CRFR2-BP ag 65.6*, CRFR2-BP antag -94.3, DDE Tn6 FP inh 0.0, DDE Tn7 FP inh 5.5, RTF Ca sens act -3.1 and RTF Ca sens inh 3.6.
For Cn1cc(C=C2C(=O)NC(=O)NC2=O)c2ccccc21 the results were CRFR2-BP ag 59.1*, CRFR2-BP antag -35.8, DDE Tn6 FP inh 3.2, DDE Tn7 FP inh -0.3, RTF Ca sens act 14.0 and RTF Ca sens inh -2.4.
CC(C)CNP(=S)(c1ccccc1)C(C)(C)C (stereo not drawn) was read as CRFR2-BP ag -0.7, CRFR2-BP antag 65.6*, DDE Tn6 FP inh -1.8, DDE Tn7 FP inh -5.2, RTF Ca sens act 5.9 and RTF Ca sens inh -1.1.
CC(C)(C)P(=O)(NCc1ccccc1)c1ccccc1 (stereo not drawn) was read as CRFR2-BP ag -2.7, CRFR2-BP antag -5.2, DDE Tn6 FP inh 0.5, DDE Tn7 FP inh -1.7, RTF Ca sens act 3.0 and RTF Ca sens inh -0.9.
